16 compounds from ChEMBL document CHEMBL1132971, “New azolidinediones as inhibitors of protein tyrosine phosphatase 1B with antihyperglycemic properties” (J Med Chem, 2000) can be followed below.

Assay [1] has as its system Mus musculus. Nature of the assay: Evaluated in vivo for their ability to decrease plasma glucose levels in diabetic C57BL/KsJ db/db mouse at a dose 100 mg/kg/day. *p indicates <0.05. In kind it is functional. An outline of the steps:
(§1)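 Mice dosed orally once daily for 4 days; plasma glucose and insulin measured and expressed as percent change versus a vehicle-treated group (mean ± SE, 4-6 mice/group). NS is generally less than -15% change. Significance is versus vehicle-treated mice.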

For assay [2], the target named is T1, Tyrosine-protein phosphatase non-receptor type 1 (Mus musculus) (UniProt P35821).
T1 sequence (whole entry): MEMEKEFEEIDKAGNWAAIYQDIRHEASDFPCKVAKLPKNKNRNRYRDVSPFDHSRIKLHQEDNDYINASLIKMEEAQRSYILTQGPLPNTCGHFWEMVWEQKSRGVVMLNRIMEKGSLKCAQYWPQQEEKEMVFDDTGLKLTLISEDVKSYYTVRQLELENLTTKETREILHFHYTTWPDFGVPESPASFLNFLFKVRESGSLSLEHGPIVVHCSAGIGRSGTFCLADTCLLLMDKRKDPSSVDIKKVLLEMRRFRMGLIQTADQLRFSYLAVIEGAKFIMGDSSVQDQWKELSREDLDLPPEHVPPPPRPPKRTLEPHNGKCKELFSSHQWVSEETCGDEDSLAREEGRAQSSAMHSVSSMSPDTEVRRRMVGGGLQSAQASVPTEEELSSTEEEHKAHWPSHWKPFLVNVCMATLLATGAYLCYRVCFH
Kind of assay: In vivo ability to decrease plasma glucose levels in diabetic C57BL/KsJ ob/ob mouse at a dose 100 mg/kg/day. The format is functional, organism-based. An outline of the steps:
(§2)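 Diabetic db/db or ob/ob mice dosed orally once daily for 4 days. Plasma glucose and insulin reported as percent change from a vehicle-treated group. 4-6 mice per group. Significance set at p < 0.05 or p < 0.01 versus vehicle; NS means generally less than -15% change.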

The target in assay [3] is T2, Tyrosine-protein phosphatase non-receptor type 1 (Rattus norvegicus) (UniProt P20417).
T2 sequence (whole entry): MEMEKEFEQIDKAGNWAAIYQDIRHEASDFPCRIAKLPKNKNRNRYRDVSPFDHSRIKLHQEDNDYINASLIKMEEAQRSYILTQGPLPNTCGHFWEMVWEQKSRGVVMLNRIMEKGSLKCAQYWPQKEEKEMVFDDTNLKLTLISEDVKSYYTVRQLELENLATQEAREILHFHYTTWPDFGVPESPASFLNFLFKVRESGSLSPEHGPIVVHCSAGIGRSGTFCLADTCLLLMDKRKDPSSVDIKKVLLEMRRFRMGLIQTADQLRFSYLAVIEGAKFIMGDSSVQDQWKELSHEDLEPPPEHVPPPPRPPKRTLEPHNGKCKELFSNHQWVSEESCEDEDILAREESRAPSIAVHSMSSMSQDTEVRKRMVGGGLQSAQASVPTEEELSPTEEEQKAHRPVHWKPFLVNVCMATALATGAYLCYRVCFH
Kind of assay: Inhibition of PTPase (PTP1B) activity in rat hepatic membrane at 50 uM concentration, using pNPP as the substrate. The format is cell membranes. The note with it: Liver. An outline of the steps: (§3)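 Liver membranes from male Sprague-Dawley rats (100-150 g), about 30 µg protein per well. Preincubated 10 min at 37 °C with compound in 1.25% DMSO in 50 mM HEPES pH 7.4. Then 6.33 mM pNPP for 30 min at 37 °C, stopped with NaOH. p-Nitrophenol read at 410 nm. Run in triplicate. Reported as percent of untreated control.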

The target in assay [4] is T3, Tyrosine-protein phosphatase non-receptor type 1 (Rattus norvegicus, UniProt P20417).
T3 sequence (P20417 whole entry): T2 sequence (whole entry)
Kind of assay: Inhibition of PTPase activity using recombinant r-PTP1B as the enzyme and IR-triphosphopeptide as substrate. An outline of the steps:
(§4)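 Rat recombinant PTP1B in 33 mM TRIS-HCl, 2 mM EDTA, 50 mM β-mercaptoethanol, pH 7.4 (about 1000-2000 nmol/min/mg). Preincubated 10 min at 37 °C with or without compound in HEPES buffer pH 7.4. Released phosphate read by malachite green-ammonium molybdate at 650 nm against a phosphate standard. Quadruplicates. IC50 by four-parameter logistic fit.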

For assay [5], the target named is T1, Tyrosine-protein phosphatase non-receptor type 1 (Mus musculus). Kind of assay: Ability to decrease plasma insulin levels in mouse at a dose 100 mg/kg/day. The format is functional, organism-based. The procedure, abridged: as §2
The target of assay [6] is T4, Tyrosine-protein phosphatase non-receptor type 1 (Homo sapiens, UniProt P18031).
T4 sequence (P18031 whole entry): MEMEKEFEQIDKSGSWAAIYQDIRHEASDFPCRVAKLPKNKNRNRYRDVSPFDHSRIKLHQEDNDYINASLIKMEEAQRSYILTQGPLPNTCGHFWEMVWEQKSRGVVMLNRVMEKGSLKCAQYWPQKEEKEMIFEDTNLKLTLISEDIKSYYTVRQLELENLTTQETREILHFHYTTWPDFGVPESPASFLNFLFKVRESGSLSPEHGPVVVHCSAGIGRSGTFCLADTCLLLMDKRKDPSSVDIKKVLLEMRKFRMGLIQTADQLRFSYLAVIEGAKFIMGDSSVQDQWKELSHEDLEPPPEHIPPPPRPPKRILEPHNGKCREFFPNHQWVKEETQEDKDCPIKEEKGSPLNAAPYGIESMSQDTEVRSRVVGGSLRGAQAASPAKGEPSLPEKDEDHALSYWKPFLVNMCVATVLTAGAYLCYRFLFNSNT
Kind of assay: Concentration required to inhibit PTPase activity, recombinant Protein Tyrosine Phosphatase 1b as the enzyme. The procedure, abridged:
as §4

The test system of assay [7] is Mus musculus. Kind of assay: Evaluated in vivo for their ability to decrease plasma glucose levels in diabetic C57BL/KsJ db/db mouse at a dose 100 mg/kg/day; NS is non significant. In kind it is functional, organism-based. An outline of the steps:
as §2

Assay [8] concerns the target T3, Tyrosine-protein phosphatase non-receptor type 1. Nature of the assay: Inhibition of PTPase activity using recombinant r-PTP1B and IR-triphosphopeptide as substrate; ND is no data. The procedure, abridged:
as §4

Assay [9] has the same target. Kind of assay: Inhibition of PTPase activity in rat hepatic membrane at a concentration of 50 uM using pNPP as the substrate. In kind it is cell membranes, Liver. The procedure, abridged: as §3
Assay [10] deals with T2, Tyrosine-protein phosphatase non-receptor type 1 (Rattus norvegicus). Kind of assay: Inhibition of PTPase activity using recombinant r-PTP1B as the enzyme and IR-triphosphopeptide as substrate at 10 uM. The procedure, abridged: (§5)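 Recombinant rat PTP1B (human 321-aa form assayed the same way), activity about 1000-2000 nmol/min/mg, preincubated with compound for 10 min at 37 °C in HEPES pH 7.4. The reaction is started with 50 µM triphosphorylated insulin receptor 1142-1153 dodecapeptide and run 30 min at 37 °C. Released phosphate read by malachite green-molybdate at 650 nm, in quadruplicate. Result is percent inhibition versus control.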

Assay [11] has the same target. Kind of assay: Inhibition of PTPase activity using recombinant r-PTP1B as the enzyme and IR-triphosphopeptide as substrate at 50 uM. An outline of the steps: as §4
For assay [12], the system named is Mus musculus. Kind of assay: Evaluated in vivo for their ability to decrease plasma glucose levels in diabetic C57BL/KsJ ob/ob mouse at a dose 100 mg/kg/day, **p indicates <0.01. The format is functional. The procedure, abridged:
as §1

Assay [13] deals with Mus musculus. Nature of the assay: Evaluated for their ability to decrease plasma insulin levels in mouse at a dose 100 mg/kg/day, **p indicates <0.01. The format is functional. The procedure, abridged:
as §2

In assay [14] the test system is Mus musculus. Nature of the assay: Evaluated in vivo for their ability to decrease plasma glucose levels in diabetic C57BL/KsJ db/db mouse at a dose 100 mg/kg/day, *p indicates <0.05. In kind it is functional. An outline of the steps:
as §1

For assay [15], the target named is T2, Tyrosine-protein phosphatase non-receptor type 1 (Rattus norvegicus). Nature of the assay: Inhibition of PTPase activity using recombinant Protein-tyrosine phosphatase 1B as the enzyme and IR-triphosphopeptide as substrate at 50 uM. An outline of the steps:
as §5

Assay [16] has the same target. Nature of the assay: Inhibition of Protein-tyrosine phosphatase 1B activity in rat hepatic membrane at a concentration of 50 uM using pNPP as the substrate. In kind it is cell membranes. The note with it: Liver. The procedure, abridged: as §3

Active and inactive are the calls of the source. The calls are words filed in the database; no cut-off is given here.

As to `C/C(=C\CC1OC(=O)NC1=O)c1cccc(OCc2nc(-c3ccc(OC(F)(F)F)cc3)oc2C)c1` (stereo unspecified), the Decrease in assay [1] was 40%; in [2], “Not significant”; in assay [5], “Not significant”. The compound further came in with an inhibition in assay [3] of 27%. The IC50 in [4] is 46 µM.
In assay [3], `CCCC/C(=C\Cn1oc(=O)n(CC(=O)O)c1=O)c1cccc(OCc2cc(Cl)cc(Cl)c2)c1` had an inhibition of 31%. The IC50 in assay [6] was 48 µM.
As for `Cc1oc(-c2ccc(C(F)(F)F)cc2)nc1COc1cccc(/C=C/Cn2oc(=O)[nH]c2=O)c1`, the Decrease result in assay [7] was “inactive”. Further, the Decrease entry in [2] and in [5] was “Not significant” each time. In addition, the inhibition in assay [3] stood at 49%. In addition, the IC50 result in assay [8] is “Not significant”.
`CCCC/C(=C\Cn1oc(=O)[nH]c1=O)c1cccc(Oc2cc(Cl)cc(Cl)c2)c1` showed an Inhibition % in assay [9] of 23%. Moreover, the IC50 in assay [4] turned out to be 1.6 µM.
On to `Cc1oc(-c2ccc(C(F)(F)F)cc2)nc1COc1cccc(C2CC2Cn2oc(=O)[nH]c2=O)c1` (stereo unspecified), for which the values for the Decrease in assay [1], in [2] and in assay [5] were 36%, “Not significant” and “Not significant”, respectively. Further, the inhibition in assay [3] turned out to be 51%; in assay [10] it was 28%.
Consider `Cc1oc(-c2ccc(C(F)(F)F)cc2)nc1COc1cccc(/C(=C/Cn2oc(=O)[nH]c2=O)c2ccc(Cl)cc2)c1`, for which the Decrease result in assay [2] and in [5] was “Not significant” throughout. Besides, the Inhibition % in assay [9] was determined as 27%. For the same compound, the inhibition in assay [11] stood at 1.4%.
Take `CCCC/C(=C\Cn1oc(=O)n(CC(=O)O)c1=O)c1cccc(Oc2cc(Cl)cc(Cl)c2)c1`: the inhibition in assay [3] came out at 63%. Moreover, the IC50 in assay [6] stood at 1.3 µM.
Take `C/C(=C\Cn1oc(=O)[nH]c1=O)c1ccc(OCCc2nc(-c3ccc(C(F)(F)F)cc3)oc2C)cc1`: the Decrease result in assay [7] was “inactive”. Besides, the Decrease result in [2] and in [5] was “Not significant” throughout. Also, the inhibition in assay [3] is 63%. The IC50 in assay [4] was 1.6 µM.
In assay [3], `CCCCCCCCC(=CCn1oc(=O)n(CC(=O)O)c1=O)c1cccc(OCc2nc(-c3ccc(C(F)(F)F)cc3)oc2C)c1` showed an inhibition of 64%. Further, the IC50 in assay [6] is 0.12 µM.
`CCCCCCCC/C(=C/Cn1oc(=O)n(CC(=O)O)c1=O)c1cccc(OCc2nc(-c3ccc(C(F)(F)F)cc3)oc2C)c1` displayed an inhibition in assay [3] of 57%. Also, the IC50 in assay [6] was determined as 0.16 µM.
`CCCCc1oc2ccccc2c1COc1cccc(/C(C)=C/Cn2oc(=O)[nH]c2=O)c1` gave an Inhibition % in [9] of 33%. In addition, the IC50 in assay [4] amounted to 2.7 µM.
For the compound `CCCC/C(=C\Cn1oc(=O)[nH]c1=O)c1cccc(OCc2nc(-c3ccc(C(F)(F)F)cc3)oc2-c2ccccc2)c1`, in assay [3], the inhibition was determined as 76%. In addition, the IC50 in assay [6] amounted to 0.37 µM.
In the same order, the values of `Cc1oc(-c2ccc(C(F)(F)F)cc2)nc1COc1cccc(/C(=C/Cn2oc(=O)n(CC(=O)O)c2=O)c2ccccc2)c1` are 24% and 0.85 µM.
For `Cc1oc(-c2ccc(C(F)(F)F)cc2)nc1COc1cccc(/C(=C/Cn2oc(=O)[nH]c2=O)c2ccc(F)cc2)c1`, the Decrease in assay [12] came out at 34%; in assay [13], 38%. Also, the Inhibition % in [9] came to 28%. For the same compound, in [11], the inhibition is 1.2%.
Regarding `CC/C(=C/Cn1oc(=O)[nH]c1=O)c1cccc(OCc2nc(-c3ccc(C(F)(F)F)cc3)oc2C)c1`, the Decrease was 65% in assay [14], “Not significant” in assay [2] and “Not significant” in assay [5]. In addition, the inhibition stood at 80% in assay [15] and 56% in assay [16].
With `C/C(=C\Cc1nnn[nH]1)c1cccc(OCc2nc(-c3ccc(OC(F)(F)F)cc3)oc2C)c1`, the inhibition in assay [3] came out at 29%. In addition, the IC50 in [6] amounted to 13 µM.

Broadly, the inhibition is the percentage by which the read-out fell short of the control. One may read the IC50 as the concentration at which inhibition is half-maximal.
